Results on 1 compound are retold here after ChEMBL document CHEMBL4229344 (Eur J Med Chem, 2018).

In data set [1] the target is Activin receptor type-2A (Homo sapiens) (UniProt P27037). The experiment in a line: Binding affinity to wild-type human ACVR2A (V171 to T499 residues) expressed in bacterial expression system assessed as residual binding level at 1 uM by Kinomescan method relative to control. In outline: (§1)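 Single-concentration (1 μM) competition-binding screen run by KINOMEscan against a panel of 468 purified kinases and mutants. The read-out is the relative binding activity of the test compound to each kinase.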
Sequence of Activin receptor type-2A (Homo sapiens) (P27037 whole entry, the tested form may be a part): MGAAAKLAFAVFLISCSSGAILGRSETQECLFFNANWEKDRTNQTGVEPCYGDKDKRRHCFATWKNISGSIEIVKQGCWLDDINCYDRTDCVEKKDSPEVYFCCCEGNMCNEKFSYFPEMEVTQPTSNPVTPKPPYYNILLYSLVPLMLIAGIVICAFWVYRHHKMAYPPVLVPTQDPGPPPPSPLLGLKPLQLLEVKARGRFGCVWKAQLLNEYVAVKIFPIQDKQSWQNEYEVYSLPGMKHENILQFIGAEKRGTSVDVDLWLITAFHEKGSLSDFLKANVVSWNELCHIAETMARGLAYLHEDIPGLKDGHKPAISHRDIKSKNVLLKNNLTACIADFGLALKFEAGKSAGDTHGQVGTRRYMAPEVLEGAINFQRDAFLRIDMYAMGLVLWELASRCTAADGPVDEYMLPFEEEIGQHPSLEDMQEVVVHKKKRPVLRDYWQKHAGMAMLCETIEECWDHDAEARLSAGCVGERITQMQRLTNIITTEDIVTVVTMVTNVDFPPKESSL

Data set [2] addresses Atypical kinase COQ8A, mitochondrial (Homo sapiens) (UniProt Q8NI60). Description: Binding affinity to wild-type human full length ADCK3 (M280 to Q647 residues) expressed in bacterial expression system assessed as residual binding level at 1 uM by Kinomescan method relative to control. In outline: as §1
Data set [3] has as its target Cyclin-dependent kinase 8 (Homo sapiens) (UniProt P49336). The experiment in a line: Binding affinity to wild-type human partial length CDK8 (M1 to T360 residues) expressed in bacterial expression system assessed as residual binding level at 1 uM by Kinomescan method relative to control.
Data set [4] addresses Dual specificity protein kinase CLK2 (Homo sapiens) (UniProt P49760). Description: Binding affinity to wild-type human partial length CLK2 (D144 to R498 residues) expressed in bacterial expression system assessed as residual binding level at 1 uM by Kinomescan method relative to control. The essentials: (§2)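 Kinome-wide competition binding screen against a panel of 468 purified kinases/mutants, with the test compound at a single concentration of 1 μM. Read-out is the relative binding activity of each kinase in the presence of compound.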

Data set [5] deals with Serine/threonine-protein kinase 17B (Homo sapiens) (UniProt O94768). The experiment in a line: Binding affinity to wild-type human full length DRAK2 (M1 to C372 residues) expressed in bacterial expression system assessed as residual binding level at 1 uM by Kinomescan method relative to control. The essentials:
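KINOMEscan competition binding against 468 purified kinases/mutants, test compound at 1 µM; residual binding relative to control.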

Data set [6] deals with Homeodomain-interacting protein kinase 3 (Homo sapiens) (UniProt Q9H422). The experiment in a line: Binding affinity to wild-type human partial length HIPK3 (M153 to N562 residues) expressed in mammalian expression system assessed as residual binding level at 1 uM by Kinomescan method relative to control.
Sequence of Homeodomain-interacting protein kinase 3 (Homo sapiens) (Q9H422 whole entry, looked up, the tested form may be a part): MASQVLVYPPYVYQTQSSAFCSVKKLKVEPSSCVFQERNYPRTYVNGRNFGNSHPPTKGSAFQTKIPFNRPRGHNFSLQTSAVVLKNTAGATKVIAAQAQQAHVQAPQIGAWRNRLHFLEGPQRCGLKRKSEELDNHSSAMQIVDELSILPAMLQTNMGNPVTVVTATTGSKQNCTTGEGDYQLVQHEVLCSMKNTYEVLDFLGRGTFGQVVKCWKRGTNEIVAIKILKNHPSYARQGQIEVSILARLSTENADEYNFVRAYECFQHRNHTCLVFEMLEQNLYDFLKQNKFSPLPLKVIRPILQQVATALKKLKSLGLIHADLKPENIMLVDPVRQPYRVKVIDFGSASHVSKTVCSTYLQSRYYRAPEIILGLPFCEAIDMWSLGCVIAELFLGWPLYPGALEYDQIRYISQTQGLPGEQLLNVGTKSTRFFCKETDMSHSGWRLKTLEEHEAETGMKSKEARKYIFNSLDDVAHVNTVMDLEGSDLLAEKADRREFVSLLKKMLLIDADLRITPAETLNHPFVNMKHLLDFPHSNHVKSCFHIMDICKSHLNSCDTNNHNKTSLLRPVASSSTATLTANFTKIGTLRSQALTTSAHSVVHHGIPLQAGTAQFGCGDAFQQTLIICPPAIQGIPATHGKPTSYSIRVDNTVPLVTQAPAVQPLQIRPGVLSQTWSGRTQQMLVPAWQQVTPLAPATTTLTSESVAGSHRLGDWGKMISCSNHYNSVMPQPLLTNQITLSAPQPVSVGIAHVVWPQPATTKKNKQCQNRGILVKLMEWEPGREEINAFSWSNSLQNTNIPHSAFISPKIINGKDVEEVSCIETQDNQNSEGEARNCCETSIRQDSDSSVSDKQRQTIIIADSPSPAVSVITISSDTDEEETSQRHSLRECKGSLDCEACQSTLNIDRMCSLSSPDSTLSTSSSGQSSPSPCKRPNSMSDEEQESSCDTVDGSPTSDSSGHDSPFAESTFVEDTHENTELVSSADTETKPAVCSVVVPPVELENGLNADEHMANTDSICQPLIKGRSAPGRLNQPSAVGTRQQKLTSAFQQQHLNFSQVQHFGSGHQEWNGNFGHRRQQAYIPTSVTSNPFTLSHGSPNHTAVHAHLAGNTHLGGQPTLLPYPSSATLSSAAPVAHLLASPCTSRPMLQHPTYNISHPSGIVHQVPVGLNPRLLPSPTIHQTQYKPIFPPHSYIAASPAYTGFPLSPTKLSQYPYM
Data set [7] addresses Insulin receptor-related protein (Homo sapiens) (UniProt P14616). Description: Binding affinity to wild-type human partial length INSRR (R950 to E1278 residues) expressed in bacterial expression system assessed as residual binding level at 1 uM by Kinomescan method relative to control.
Data set [8] addresses Mitogen-activated protein kinase 10 (Homo sapiens) (UniProt P53779). The experiment in a line: Binding affinity to wild-type human partial length JNK3 (V28 to Q422 residues) expressed in mammalian expression system assessed as residual binding level at 1 uM by Kinomescan method relative to control. In outline:
as §2

Data set [9] addresses Serine/threonine-protein kinase LATS2 (Homo sapiens) (UniProt Q9NRM7). Description: Binding affinity to wild-type human partial length LATS2 (Q641 to V1088 residues) expressed in mammalian expression system assessed as residual binding level at 1 uM by Kinomescan method relative to control.
Data set [10] deals with Serine/threonine-protein kinase STK11 (Homo sapiens) (UniProt Q15831). Description: Binding affinity to wild-type human full length LKB1 (M1 to Q433 residues) expressed in bacterial expression system assessed as residual binding level at 1 uM by Kinomescan method relative to control. The essentials: as §1
Data set [11] addresses Mitogen-activated protein kinase kinase kinase 15 (Homo sapiens) (UniProt Q6ZN16). Description: Binding affinity to wild-type human partial length MAP3K15 (T625 to L932 residues) expressed in mammalian expression system assessed as residual binding level at 1 uM by Kinomescan method relative to control.
Data set [12] addresses Platelet-derived growth factor receptor alpha (Homo sapiens, UniProt P16234). The experiment in a line: Binding affinity to wild-type human partial length PDGFRalpha (V575 to D1002 residues) expressed in mammalian expression system assessed as residual binding level at 1 uM by Kinomescan method relative to control. In outline: (§3)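 KINOMEscan competition binding against a panel of 468 purified kinases/mutants, compound tested at 1 μM; readout is relative binding activity versus control.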

For data set [13], the target named is Serine/threonine-protein kinase pim-2 (Homo sapiens) (UniProt Q9P1W9). The experiment in a line: Binding affinity to wild-type human partial length PIM2 (M1 to E291 residues) expressed in bacterial expression system assessed as residual binding level at 1 uM by Kinomescan method relative to control.
The target in data set [14] is Serine/threonine-protein kinase D1 (Homo sapiens) (UniProt Q15139). Description: Binding affinity to wild-type human partial length PRKD1 (G551 to E870 residues) expressed in bacterial expression system assessed as residual binding level at 1 uM by Kinomescan method relative to control. In outline: as §3
The target of data set [15] is Receptor-interacting serine/threonine-protein kinase 2 (Homo sapiens) (UniProt O43353). Description: Binding affinity to wild-type human partial length RIPK2 (M1 to K310 residues) expressed in bacterial expression system assessed as residual binding level at 1 uM by Kinomescan method relative to control.
Data set [16] deals with Rho-associated protein kinase 1 (Homo sapiens) (UniProt Q13464). Description: Binding affinity to wild-type human partial length ROCK1 (M1 to R415 residues) expressed in mammalian expression system assessed as residual binding level at 1 uM by Kinomescan method relative to control.
Sequence of Rho-associated protein kinase 1 (Homo sapiens) (Q13464 2-1354 limits assumed): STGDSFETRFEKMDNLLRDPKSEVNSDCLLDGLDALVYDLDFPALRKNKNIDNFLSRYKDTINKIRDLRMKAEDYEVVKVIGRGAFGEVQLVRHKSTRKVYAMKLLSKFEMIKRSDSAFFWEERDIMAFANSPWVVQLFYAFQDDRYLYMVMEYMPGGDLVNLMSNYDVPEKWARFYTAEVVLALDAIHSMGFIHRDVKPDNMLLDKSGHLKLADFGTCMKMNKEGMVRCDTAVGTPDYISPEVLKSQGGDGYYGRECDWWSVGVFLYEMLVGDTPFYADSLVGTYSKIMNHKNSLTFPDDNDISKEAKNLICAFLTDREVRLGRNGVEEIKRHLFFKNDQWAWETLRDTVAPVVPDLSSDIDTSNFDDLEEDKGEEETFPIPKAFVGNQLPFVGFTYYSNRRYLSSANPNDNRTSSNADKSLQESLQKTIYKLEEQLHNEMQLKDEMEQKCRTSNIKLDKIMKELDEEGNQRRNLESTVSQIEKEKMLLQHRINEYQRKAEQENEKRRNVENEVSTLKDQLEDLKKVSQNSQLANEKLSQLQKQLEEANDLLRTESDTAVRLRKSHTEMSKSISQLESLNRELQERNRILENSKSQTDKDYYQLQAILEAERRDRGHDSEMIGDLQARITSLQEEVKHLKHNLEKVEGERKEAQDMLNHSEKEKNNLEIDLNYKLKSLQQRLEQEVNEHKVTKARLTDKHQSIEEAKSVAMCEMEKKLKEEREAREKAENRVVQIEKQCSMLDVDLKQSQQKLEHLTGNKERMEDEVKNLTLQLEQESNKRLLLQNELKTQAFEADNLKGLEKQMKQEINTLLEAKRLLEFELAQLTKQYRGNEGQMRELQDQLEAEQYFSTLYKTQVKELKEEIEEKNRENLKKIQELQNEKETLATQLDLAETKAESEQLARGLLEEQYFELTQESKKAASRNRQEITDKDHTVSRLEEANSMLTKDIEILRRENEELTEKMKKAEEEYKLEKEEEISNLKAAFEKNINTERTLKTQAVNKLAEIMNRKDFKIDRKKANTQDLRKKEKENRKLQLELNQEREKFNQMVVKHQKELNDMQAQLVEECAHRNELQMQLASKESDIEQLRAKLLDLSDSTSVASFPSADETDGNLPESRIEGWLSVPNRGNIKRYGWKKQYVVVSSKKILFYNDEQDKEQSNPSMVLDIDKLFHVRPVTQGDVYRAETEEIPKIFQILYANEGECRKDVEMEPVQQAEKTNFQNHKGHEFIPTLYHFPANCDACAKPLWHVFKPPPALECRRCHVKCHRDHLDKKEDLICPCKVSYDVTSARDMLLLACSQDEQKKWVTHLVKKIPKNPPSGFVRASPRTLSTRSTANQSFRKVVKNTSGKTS
Data set [17] deals with Ribosomal protein S6 kinase alpha-4 (Homo sapiens) (UniProt O75676). The experiment in a line: Binding affinity to wild-type human partial length N-terminal RPS6KA4 kinase domain 1 expressed in bacterial expression system assessed as residual binding level at 1 uM by Kinomescan method relative to control.
Sequence of Ribosomal protein S6 kinase alpha-4 (Homo sapiens) (O75676 whole entry, looked up, the tested form may be a part): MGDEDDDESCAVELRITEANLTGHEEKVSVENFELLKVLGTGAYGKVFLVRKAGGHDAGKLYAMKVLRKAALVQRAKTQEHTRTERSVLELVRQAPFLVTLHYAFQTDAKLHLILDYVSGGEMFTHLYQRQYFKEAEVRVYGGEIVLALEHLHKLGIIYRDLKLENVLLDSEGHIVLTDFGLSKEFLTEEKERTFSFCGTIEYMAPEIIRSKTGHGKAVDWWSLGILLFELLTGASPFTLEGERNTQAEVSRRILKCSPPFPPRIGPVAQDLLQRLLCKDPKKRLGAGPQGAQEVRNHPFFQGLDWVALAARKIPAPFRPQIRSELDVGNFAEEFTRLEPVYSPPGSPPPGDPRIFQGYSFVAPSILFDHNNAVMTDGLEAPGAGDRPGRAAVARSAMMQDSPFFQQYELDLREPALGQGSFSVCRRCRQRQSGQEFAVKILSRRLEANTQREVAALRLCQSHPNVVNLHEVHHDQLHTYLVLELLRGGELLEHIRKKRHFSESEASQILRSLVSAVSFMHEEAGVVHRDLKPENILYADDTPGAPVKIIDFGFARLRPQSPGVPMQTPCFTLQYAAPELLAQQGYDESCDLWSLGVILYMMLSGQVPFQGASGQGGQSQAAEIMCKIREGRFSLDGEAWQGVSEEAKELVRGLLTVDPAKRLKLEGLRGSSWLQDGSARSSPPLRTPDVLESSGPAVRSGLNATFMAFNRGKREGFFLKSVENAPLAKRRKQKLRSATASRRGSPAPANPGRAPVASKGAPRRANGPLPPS
Data set [18] addresses Tyrosine-protein kinase Yes (Homo sapiens) (UniProt P07947). The experiment in a line: Binding affinity to wild-type human partial length YES (T257 to L543 residues) expressed in bacterial expression system assessed as residual binding level at 1 uM by Kinomescan method relative to control.
Another data set is filed under the species Homo sapiens. The experiment in a line: Selectivity index, ratio of GI50 for TEL-fused PDGFRbeta (unknown origin) expressed in mouse BA/F3 cells to GI50 for TEL-fused PDGFRalpha (unknown origin) expressed in mouse BA/F3 cells. In kind it is cell-based. In outline: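 Parental BaF3 or IL-3-independent TEL-kinase BaF3 lines, made by retroviral infection and puromycin selection, grown in RPMI 1640 with 10% FBS. Cells seeded at 1–3 × 10^4 cells/mL with serial compound concentrations for 72 h. Viability read by CellTiter-Glo luminescence or CCK-8 absorbance at 450/655 nm and normalised to DMSO. GI50 obtained by triplicate testing with linear regression. Selectivity is the ratio of the two GI50 values.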

Data set [19] can be described thus: MRT (0 to t) in Sprague-Dawley rat at 10 mg/kg, po. Conditions: in vivo. In kind it is ADME, organism-based.
The test system of a further data set is EOL1. Description: Antitumor activity against human EOL-1 cells engrafted in ip dosed NOD-SCID mouse assessed as increase in mouse survival administered 3 weeks post cell inoculation. The data set is classed as functional, organism-based. The essentials:
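Daily i.p. dosing started 3 weeks after inoculation at 7.5, 15 or 30 mg/kg/day. Mice monitored daily and euthanized when moribund or at hind-limb paralysis. Bone marrow cells, after red-cell lysis, stained with PE anti-HLA-ABC and counted by flow cytometry.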

Sequence of Serine/threonine-protein kinase LATS2 (Homo sapiens) (Q9NRM7 whole entry, the tested form may be a part): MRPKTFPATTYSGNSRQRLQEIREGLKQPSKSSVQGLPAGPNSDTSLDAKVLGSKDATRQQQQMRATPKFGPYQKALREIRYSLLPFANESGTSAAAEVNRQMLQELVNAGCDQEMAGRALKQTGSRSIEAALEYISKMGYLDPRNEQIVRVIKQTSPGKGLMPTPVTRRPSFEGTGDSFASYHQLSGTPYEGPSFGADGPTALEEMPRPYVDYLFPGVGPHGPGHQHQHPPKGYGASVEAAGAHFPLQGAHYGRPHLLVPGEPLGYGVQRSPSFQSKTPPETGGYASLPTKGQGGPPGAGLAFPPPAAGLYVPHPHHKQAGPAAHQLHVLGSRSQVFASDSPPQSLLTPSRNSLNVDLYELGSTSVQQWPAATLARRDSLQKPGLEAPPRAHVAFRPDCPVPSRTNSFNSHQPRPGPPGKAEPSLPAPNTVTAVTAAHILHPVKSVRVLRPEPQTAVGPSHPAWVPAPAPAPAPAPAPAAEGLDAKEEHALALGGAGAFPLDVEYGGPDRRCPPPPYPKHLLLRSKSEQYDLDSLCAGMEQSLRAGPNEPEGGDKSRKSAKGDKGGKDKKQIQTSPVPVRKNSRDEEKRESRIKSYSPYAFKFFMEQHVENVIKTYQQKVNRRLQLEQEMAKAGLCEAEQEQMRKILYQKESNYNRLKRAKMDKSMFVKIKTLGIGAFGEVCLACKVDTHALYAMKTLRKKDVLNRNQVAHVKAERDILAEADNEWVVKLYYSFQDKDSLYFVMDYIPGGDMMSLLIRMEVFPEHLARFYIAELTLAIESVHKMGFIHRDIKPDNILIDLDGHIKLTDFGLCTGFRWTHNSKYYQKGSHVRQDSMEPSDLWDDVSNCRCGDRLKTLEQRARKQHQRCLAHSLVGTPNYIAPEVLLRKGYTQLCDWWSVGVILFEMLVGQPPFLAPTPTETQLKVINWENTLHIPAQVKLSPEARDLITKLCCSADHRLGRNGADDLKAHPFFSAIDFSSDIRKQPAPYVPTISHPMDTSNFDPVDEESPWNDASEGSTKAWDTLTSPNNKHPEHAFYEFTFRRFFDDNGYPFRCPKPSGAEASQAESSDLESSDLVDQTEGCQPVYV

Regarding `Cc1ccc(NC(=O)c2ccc(CN(CCN(C)C)C(=O)c3cccnc3)cc2)cc1Nc1nccc(-c2cccnc2)n1`, the Activity in data set [1] was found to be 96%; in [2] it was 100%; in data set [3], 90%; in [4] it was 73%; in data set [5], 94%; in [6], 93%. Further, the Activity in [7] was determined as 96%; in [8] it was 48%; in data set [9] it was 100%; in data set [10], 99%; in data set [11] it was 100%; in [12], 6.8%. For the same compound, the Activity in data set [13] came to 93%; in data set [14], 75%; in data set [15], 93%; in [16], 100%; in data set [17], 82%; in data set [18], 100%. In addition, the Activity result in the data set with EOL1 is “Dose-dependent effect”. Also, the RatioGI50 in the data set listed under Homo sapiens is 85. The MRT last in data set [19] came out at 3.33 h.

In general, MRT last refers to the average time that molecules of a dose stay in the body.
